Reference: paper PMC3217223 (Bioorganic & Medicinal Chemistry, 2009)
Counter-ions that a name gives are not always drawn.

Tests used:
[1] = system: NMDA receptors; assay type: cell-based; settings: for NMDA receptor antagonism (in words): cerebellar granule neurons, glutamate or NMDA 100 μM + glycine 10 μM
[2] = system: bloodstream form T. brucei (strain 427); assay: T. brucei culturing and drug test; assay type: cell-based, Trypanosoma brucei; settings: for Trypanocidal properties (in words): bloodstream form T. brucei; for Trypanocidal activity (in words): at concentrations up to 5 mg mL^−1
In short: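 Parasites were kept at 37 °C in modified Iscove's medium (pH 7.4) and grown for 48 h with a range of test compound concentrations. Cell density at each concentration was counted by hemocytometer and expressed as percent of untreated control growth. Concentrations giving 50% and 90% growth inhibition (IC₅₀, IC₉₀) were determined. Run in triplicate.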

[3] = system: parainfluenza-3 virus; assay type: cell-based; settings: microscopy and MTS assay
[4] = system: vesicular stomatitis virus; assay type: cell-based
[5] = system: Punta Toro virus; assay type: cell-based; settings: microscopy and MTS assay
[6] = system: Reovirus-1; assay type: cell-based; settings: microscopy and MTS assay
[7] = system: influenza virus A/H3N2; assay type: cell-based, influenza virus A/Hong Kong/7/87 (H3N2); settings: influenza virus A/H3N2 (A/Hong Kong/7/87); microscopy and MTS assay
[8] = system: feline coronavirus; assay type: cell-based; settings: microscopy and MTS assay
[9] = system: influenza virus B; assay type: cell-based, influenza virus B/Hong Kong/5/72; settings: influenza virus B (B/Hong Kong/5/72); microscopy and MTS assay
[10] = system: vaccinia virus; assay type: cell-based
[11] = system: herpes simplex virus type 1; assay type: cell-based; settings: microscopy and MTS assay
[12] = system: respiratory syncytial virus; assay type: cell-based; settings: microscopy and MTS assay
[13] = system: Coxsackievirus B4; assay type: cell-based; settings: microscopy and MTS assay
[14] = system: sindbis virus; assay type: cell-based; settings: microscopy and MTS assay
[15] = system: influenza virus A/H1N1; assay type: cell-based, influenza virus A/Puerto Rico/8/34 (H1N1); settings: influenza virus A/H1N1 (A/Puerto Rico/8/34); microscopy and MTS assay
[16] = system: herpes simplex virus type 2; assay type: cell-based; settings: microscopy and MTS assay

CN(C)C12CC3CC(CC(C)(C3)O1)C2 [Compound 11a, N,N-Dimethyl(3-methyl-2-oxaadamant-1-yl)amine hydrochloride]
NMDA receptor antagonism (in words) [1]: inactive
Trypanocidal activity relative to amantadine ([2]; compared with amantadine): at least 30 times
Trypanocidal activity relative to rimantadine ([2]; compared with rimantadine): approximately twice

NC12CC3CC(C1)CC(C1CCCCC1)(C3)O2 [Compound 10d, (3-cyclohexyl-2-oxaadamant-1-yl)amine hydrochloride]
Antiviral activity [3]: None of the tested compounds displayed activity
Antiviral activity [4]: None of the tested compounds displayed activity
Antiviral activity [5]: None of the tested compounds displayed activity
Antiviral activity [6]: None of the tested compounds displayed activity
Antiviral activity [7]: none of the compounds was found to be active
Antiviral activity [8]: None of the tested compounds displayed activity
Antiviral activity [9]: none of the compounds was found to be active
Antiviral activity [10]: None of the tested compounds displayed activity
Antiviral activity [11]: None of the tested compounds displayed activity
Antiviral activity [12]: None of the tested compounds displayed activity
Antiviral activity [13]: None of the tested compounds displayed activity
Antiviral activity [14]: None of the tested compounds displayed activity
Antiviral activity [15]: none of the compounds was found to be active
Antiviral activity [16]: None of the tested compounds displayed activity

CCC12CC3CC(C1)CC(NC)(C3)O2 [Compound 15, N-Methyl(3-ethyl-2-oxaadamant-1-yl)amine hydrochloride]
Antiviral activity [3]: None of the tested compounds displayed activity
Antiviral activity [4]: None of the tested compounds displayed activity
Antiviral activity [5]: None of the tested compounds displayed activity
Antiviral activity [6]: None of the tested compounds displayed activity
Antiviral activity [7]: none of the compounds was found to be active
Antiviral activity [8]: None of the tested compounds displayed activity
Antiviral activity [9]: none of the compounds was found to be active
Antiviral activity [10]: None of the tested compounds displayed activity
Antiviral activity [11]: None of the tested compounds displayed activity
Antiviral activity [12]: None of the tested compounds displayed activity
Antiviral activity [13]: None of the tested compounds displayed activity
Antiviral activity [14]: None of the tested compounds displayed activity
Trypanocidal properties (in words) [2]: no significant trypanocidal properties
Antiviral activity [15]: none of the compounds was found to be active
Antiviral activity [16]: None of the tested compounds displayed activity

CC12CC3CC(C1)CC(N)(C3)O2 [Compound 10a, (3-Methyl-2-oxaadamant-1-yl)amine hydrochloride]
NMDA receptor antagonism (in words) [1]: inactive

CN(Cc1ccccc1)C12CC3CC(CC(C3)O1)C2 [Compound 3a, N-Benzyl-N-methyl(2-oxaadamant-1-yl)amine]
NMDA receptor antagonism (in words) [1]: inactive
Trypanocidal activity (in words) [2]: no activity

c1ccc(CN(Cc2ccccc2)C23CC4CC(CC(C4)O2)C3)cc1 [Compound 8, N,N-Dibenzyl(2-oxaadamant-1-yl)amine]
NMDA receptor antagonism (in words) [1]: inactive
Trypanocidal activity (in words) [2]: no activity

CCN(CC)C12CC3CC(CC(CC)(C3)O1)C2 [Compound 12, N,N-Diethyl(3-ethyl-2-oxaadamant-1-yl)amine hydrochloride]
Potency as NMDA receptor antagonist relative to amantadine ([1]; compared with amantadine): seven times more potent than amantadine
Potency as NMDA receptor antagonist relative to memantine ([1]; compared with memantine): ten times less potent than memantine

CN(CCc1ccccc1)C12CC3CC(CC(C3)O1)C2 [Compound 3b, N-Methyl-N-(2-phenylethyl)(2-oxaadamant-1-yl)amine hydrochloride]
Trypanocidal activity (in words) [2]: no activity

c1ccc(CNC23CC4CC(CC(C4)O2)C3)cc1 [Compound 2a, N-Benzyl(2-oxaadamant-1-yl)amine hydrochloride]
Antiviral activity [3]: None of the tested compounds displayed activity
Antiviral activity [4]: None of the tested compounds displayed activity
NMDA receptor antagonism (in words) [1]: inactive
Antiviral activity [5]: None of the tested compounds displayed activity
Antiviral activity [6]: None of the tested compounds displayed activity
Antiviral activity [7]: none of the compounds was found to be active
Antiviral activity [8]: None of the tested compounds displayed activity
Antiviral activity [9]: none of the compounds was found to be active
Antiviral activity [10]: None of the tested compounds displayed activity
Antiviral activity [11]: None of the tested compounds displayed activity
Antiviral activity [12]: None of the tested compounds displayed activity
Antiviral activity [13]: None of the tested compounds displayed activity
Antiviral activity [14]: None of the tested compounds displayed activity
Trypanocidal activity (in words) [2]: no activity
Antiviral activity [15]: none of the compounds was found to be active
Antiviral activity [16]: None of the tested compounds displayed activity

NC12CC3CC(C1)CC(c1ccccc1)(C3)O2 [Compound 10c, (3-Phenyl-2-oxaadamant-1-yl)amine hydrochloride]
Antiviral activity [3]: None of the tested compounds displayed activity
Antiviral activity [4]: None of the tested compounds displayed activity
NMDA receptor antagonism (in words) [1]: only a weak NMDA receptor antagonist
Antiviral activity [5]: None of the tested compounds displayed activity
Antiviral activity [6]: None of the tested compounds displayed activity
Antiviral activity [7]: none of the compounds was found to be active
Antiviral activity [8]: None of the tested compounds displayed activity
Antiviral activity [9]: none of the compounds was found to be active
Antiviral activity [10]: None of the tested compounds displayed activity
Antiviral activity [11]: None of the tested compounds displayed activity
Antiviral activity [12]: None of the tested compounds displayed activity
Antiviral activity [13]: None of the tested compounds displayed activity
Antiviral activity [14]: None of the tested compounds displayed activity
Antiviral activity [15]: none of the compounds was found to be active
Antiviral activity [16]: None of the tested compounds displayed activity

c1ccc(CCNC23CC4CC(CC(C4)O2)C3)cc1 [Compound 2b, N-(2-Phenylethyl)(2-oxaadamant-1-yl)amine hydrochloride]
Trypanocidal activity (in words) [2]: no activity

CCC12CC3CC(C1)CC(NCc1ccccc1)(C3)O2 [Compound 13, N-Benzyl(3-ethyl-2-oxaadamant-1-yl)amine hydrochloride]
Trypanocidal properties (in words) [2]: no significant trypanocidal properties
